Data reported in publication PMC11370551 (bioRxiv, 2024).

Legend:
Format in all cases: in vivo, mouse
female WT Swiss mice [1] = experiment: Safety profile and MTD in female WT Swiss mice; conditions: SC
Summary of the method: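 A GLP-1 receptor agonist was injected subcutaneously into WT mice at 0.5 (~5 nmol), 3 (~30 nmol) or 10 mg/kg (~100 nmol) to check tolerability before the painting studies.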

female WT Swiss mice [2] = experiment: Ip-GTT in WT Swiss mice; conditions: 6 days ([…]) after single SC 10 mg/kg; glucose 2 g/kg IP; naïve 21,354 ± 431
Summary of the method: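 Female WT Swiss mice got a single subcutaneous injection of test compound at 10 mg/kg (~25 nmol). […] AUCs were compared by non-parametric t-tests.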

Lepob/ob obese mice [3] = experiment: Efficacy in obese Lepob/ob mice after SC injection
Summary of the method: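 Obese Lepob/ob mice (n = 6 per compound; 3 males, 3 females) got a single subcutaneous 10 mg/kg injection. Untreated non-obese C57BL/6J mice (3 males, 3 females) gave healthy baselines. Body weight was tracked as % change from Day 0. Blood glucose was read after 6 h fasting. IP glucose tolerance: 2 g/kg after 5–6 h fast. ITT: insulin 2.5 IU/kg at 240 h, AUC0–90 min, k-ITT. Analysis: two-way ANOVA and multiparametric t-tests.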

Lepob/ob obese mice [4] = experiment: Efficacy in obese Lepob/ob mice after IP injection; conditions: single IP 10 mg/kg
Summary of the method: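 Obese Lepob/ob mice got a single intraperitoneal 10 mg/kg injection of test compound; the other arm of the route comparison was subcutaneous. Body weight was tracked as % change from Day 0. Fasting blood glucose was measured. Insulin response was assessed 10 days post-injection.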

Q: With Semaglutide as the substance, how does the “dose from which hypoglycemia was observed” value (female WT Swiss mice [1]; WT mice, doses 0.5, 3, 10 mg/kg) read?
A: ≥ 0.5 mg/kg

Q: What about the “MTD (maximum tolerated dose among the assessed range)” value (female WT Swiss mice [1]; female WT Swiss mice) of the same substance?
A: 10 mg/kg

Q: What about the “Ip-GTT AUC0–120min” value (female WT Swiss mice [2]) of the same substance?
A: 21,282 ± 795

Q: And the body weight loss (Lepob/ob obese mice [3]; for 3 days after single SC 10 mg/kg (~170 nmol), n = 6)?
A: about 8.3 ± 0.5%

Q: And the “duration of significant body weight loss” value (Lepob/ob obese mice [3]; single SC 10 mg/kg)?
A: 3 days

Q: And the “duration of blood glucose down-regulation” value (Lepob/ob obese mice [3]; single SC 10 mg/kg, both sexes combined)?
A: up to 10 days

Q: And the “duration of sustained body weight loss” value (Lepob/ob obese mice [4])?
A: up to 7 days

Q: What about the “fasting blood glucose lowering after 10 days” value (Lepob/ob obese mice [4]; 240 h p.i.) of the same substance?
A: no more efficacy
